According to the EternaBench riboswitch data:

Tested on: MS2 coat protein
Assay: apparent Kd, MS2 coat protein; higher = weaker binding; RNA-MaP array; theophylline 2 mM where present
In short: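 Green signal from SNAP-549-labelled MS2 coat protein was normalised to red-channel RNA signal and to the median Fmax of control clusters. The protein was titrated from 0.7 or 1.5 nM, doubling to 3 µM, without and then with constant ligand, over designs transcribed by stalled E. coli RNA polymerase on Illumina sequencing-chip clusters, in 100 mM Tris-HCl pH 7.5, 80 mM KCl, 4 mM MgCl2, BSA, DTT, yeast tRNA and Tween-20. The apparent Kd is the median of filtered per-cluster binding-curve fits.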

[1] = designed as: ON switch for theophylline, no ligand
[2] = ligand present: theophylline, designed as: ON switch for theophylline
[3] = designed as: OFF switch for theophylline, no ligand
[4] = ligand present: theophylline, designed as: OFF switch for theophylline

Sequence | apparent Kd [1] [nM] | apparent Kd [2] [nM] | apparent Kd [3] [nM] | apparent Kd [4] [nM]
ACACAUGAGGAUCACCCAUGUCCAAUAGAUACCAGUGAUACGGUGCACCCUUGGCAGCUGUUACUGAGUGAUGGUUCCCUCGGAA | 67.6 | 97.1 |  | 
ACAUAGAGAUUAAUCGUGGGCAUACUCGAUACCAGUAUUUUAACCUACCCUUGGCAGCGACAUGAGGAUCACCCAUGUGAGAUGA |  |  | 22.2 | 39.5
ACAUCCAGGUUAAUCGUGGACAUGGUCGAUACCAGUAUUUUAAUCUACCCUUGGCAGCGACAUGAGGAUCACCCAUGUGCGAUGA |  |  | 14.3 | 31.4
ACAUGAGGAUCACCCAUGUCUGCCACUGAUACCAGCGGAAGAAAACGCCCUUGGCAGCAGAACAUGAGGAUCACCCAUGUAGGCU | 274 |  |  | 
ACAUGAGGAUCACCCAUGUGCCGUCUUGAUACCAGACGCGAAGUAGUCCCUUGGCAGCAACUACGUGACGGUCGCGCAUGUGUAG |  |  | 16.6 | 28.6
ACAUGAGGAUCACCCAUGUUCCUCGCCGAUACCAGUGAAGAAGAACGCCCUUGGCAGCGGAAAGAAUAUUUUGGAGAUGAGGUAU |  |  | 164 | 189
ACAUGAGGAUCCGAUACCAGCCACAUGAGGAUCACCCAUGUAGUACAUGAGGAUCACCCAGGCCCUUGGCAGCGGACAUGAGGAU |  |  | 178 | 1900
ACCAGCACACAUGAUACCAGCGACAUGAGGAUCACCCAUGUACGGCGUGUAUCGAAAGGUUGCCCUUGGCAGCAUGAUAGUGCUA |  |  | 12.8 | 129
ACCUACACGGAGACGUGUAGGAGUAAUGAUACCAGCAUGGAGACAUGCCCUUGGCAGCGUUACAUGAGGAUCACCCAUGUACGUU |  |  | 10.2 | 14.1
ACGAACUGUAGUGAUACCAGACACACAUGAGGAUCACCCAUGUUGUUAGCAUGGUGAAUAGUCCCUUGGCAGCACAGUUAGUUCG |  |  | 98.6 | 217
ACGACGCAUAGUGAUACCAGUAGAACAUGAGGAUCACCCAUGUCUGUGACGCACAAAUUCUGCCCUUGGCAGCACUAUGCGUCAG | 11.4 | 33.3 |  | 
ACGAUACGACAUGAGGAUCACCCAUGUGAUACCAGCCUGGAAACAGGCCCUUGGCAGCACAAAUACUCCAGAAACGUAUCGAAAA |  |  | 204 | 469
ACGAUAGGACAUGAGGAUCACCCAUGUGAUACCAGCCUGGAAACAGGCCCUUGGCAGCACAAAUACUCCAGAAACCUAUCGAAUA |  |  | 281 | 226
ACUAGUUGUGCAGAUACCAGACAUGAGGAUCACCCAUGUUUGGGAUGUUCGCAUCUUCCUGUCCCUUGGCAGCUGUACAUCUAGA |  |  | 82.5 | 44.6
ACUAGUUGUGCAGAUACCAGACAUGAGGAUCACCCAUGUUUGGGUUGUUCGCAACUUCCUGUCCCUUGGCAGCUGUACAUCUAGA |  |  | 24.9 | 138
ACUUCAUGAGGUGAUACCAGCCAAUGACAUGAGGACAUGAGGAUCACCCAUGUUUAUGUAGGCCCUUGGCAGCAUUGUAACAUGA | 59.4 | 52.3 |  | 
AGAAUACAUGUUUUAAUACGGUUUACUGAUACCAGUGUAUCUAUUCACCCUUGGCAGCAGAGACAUGAGGAUCACCCAUGUAUUA |  |  | 38.8 | 55.2
AGACAUGAGGAUCACCCAUGUAGCACGGAUACCAGAUCCAGAUUUAUCCCUUGGCAGCUGUGGUACAGCGUUGCAACGCUCCUAG |  |  | 18.8 | 29.4
AGACAUGAGGAUCACCCAUGUAGCAUGGAUACCAGAUGUAGAUUUGUCCCUUGGCAGCUGUGGUAAAGUGAUGCAUUGCUCCUAG |  |  | 45.2 | 45.2
AGACAUGAGGAUCACCCAUGUAGUAUGGAUACCAGAUCCAGAUUUAUCCCUUGGCAGCUGUGGUACAGCGAUGGAUUGCUCCUAG |  |  | 38 | 39.8
AGAUGCCACUGUGGAUAGCACGAUGCCGAUACCAGCUAGGAAACUAGCCCUUGGCAGCGGUACAUGAGGAUCACCCAUGUAUCCU |  |  |  | 75
AUAAGUAAUGUCUCGUGUAUUAUUACAGAUACCAGACUAUCCUAUGUCCCUUGGCAGCUGGAUUACAUGAGGAUCACCCAUGUUG |  |  | 23.2 | 27.5
AUAAGUAUGUUUUCGUGUUUUAUUACAGAUACCAGACUAUACGUUGUCCCUUGGCAGCUGGAUUACAUGAGGAUCACCCAUGUUG |  |  | 23.1 | 53
AUAGUCUAGAGUGAUACCAGACAACAUGAGGAUCACCCAUGUAGCAUAUGGUUAUCAUGAGUCCCUUGGCAGCACGCAUGUAUAG |  |  | 12.3 | 55.8
AUAUGAUCAUGGGAUACCAGAAAUGGUAUUCCUUUAUUUCUUACAUGAGGAUCACCCAUGUUCCCUUGGCAGCUUAUGAUCAUAU |  |  | 75 | 282
AUAUGAUCAUGUGAUACCAGAAAUGGUAGUCUUCACUGGAUUACAUGAGGAUCACCCAUGUUCCCUUGGCAGCAUAUGAUCAUAU |  |  | 43.6 | 259
AUCGUACCUAAUGAUACCAGCAAGUGAUCAUAACAUGAGGAUCACCCAUGUAAUCAGUGAUGCCCUUGGCAGCAUAAUCGUUACA | 163 | 127 |  | 

Sequence | apparent Kd [1] [nM] | apparent Kd [2] [nM] | apparent Kd [3] [nM] | apparent Kd [4] [nM]
AUGUCAUUGGUGUAGCUGUGAAAUGGCGAUACCAGCGUGGAAACACGCCCUUGGCAGCGCCAAAACAUGAGGAUCACCCAUGUUA |  |  | 87.6 | 272
AUGUCGUUGAAUAUAGCGGCUUGGUGUGAUACCAGAAUGAUCAAAUUCCCUUGGCAGCAUUACAUGAGGAUCACCCAUGUUUAGG | 23.7 | 22.9 |  | 
AUUUACAUGGUCAUAUAUAUAUCGUCAGAUACCAGACGAGAUAUUGUCCCUUGGCAGCUGUUACAUGAGGAUCACCCAUGUAAUU |  |  | 85.8 | 83.7
AUUUAUAGUUGUGAUACCAGACUUACAUGAGGAUCACCCAUGUUACUUAAAUGUUUUGAUGUCCCUUGGCAGCACUGUUUUUUUA |  |  | 16.6 | 
AUUUAUUGUCGUGAUACCAGACAUACAUGAGGAUCACCCAUGUUAAGUAACAUUUUUUAGGUCCCUUGGCAGCACUUUUUAAUUA | 26.1 | 15.8 |  | 
AUUUUUCUAUCAGAUACCAGACAACUCCAAACAUGAGGAUCACCCAUGUAUUGGGUGUUCGUCCCUUGGCAGCUGUUAAUGUUAA | 16.9 | 9.41 |  | 
CAUACUUGAUCCUAUGAGCCUAUUUGUGAUACCAGCAUCUAAAUUUGCCCUUGGCAGCACUAACAUGAGGAUCACCCAUGUUAUA |  |  | 34.9 | 71.8
CCACACAUGAGGAUCACCCAUGUAAUUGAUACCAGAUUUAAAUGAGUCCCUUGGCAGCAGUGAGCUAGAGUUGUCGUAUAUAUGG | 17 | 18.9 |  | 
CGAAUACCAAUUGAUACCAGCAUGUUAACAUGAGGAUCACCCAUGUUAAGGAUAACAUAAUGCCCUUGGCAGCAACGUAAAUUCG | 22.9 | 13.5 |  | 
CGAUCUUUCGAAAGAAGGAUCGAUUCUGAUACCAGAGACGAAAGUCUCCCUUGGCAGCAGUGCCAACAUGAGGAUCACCCAUGUA | 22.4 | 21.3 |  | 
CGCACAGAGAAUGAUACCAGCGAGGAAGCGACAUGAGGAUCACCCAUGUGCGAAUGAUCCCGCCCUUGGCAGCGUAAGUGAUCCC | 111 | 71.3 |  | 
CGUGAUCCCUGUGAUACCAGAAGUACAUGAGGAUCACCCAUGUCAAACACAAAACCAAGCUUCCCUUGGCAGCAUAGUCGUUAAG | 238 | 1310 |  | 
CGUGUGCGUUCUGAUACCAGAGACAUGAGGAUCACCCAUGUCCGAUCGUCCUGCCUCAGACUCCCUUGGCAGCAGGUUUUGUGCU |  |  | 45.7 | 60.9
CUAGGAAACUAGUAAGGGUGGUAUUGAGAUACCAGUACAGAAAUGUACCCUUGGCAGCUCACUGCAACAUGAGGAUCACCCAUGU |  |  | 24.1 | 55.9
CUGCCAUGCAGAGAUACCAGUGCGCUCAGCACAUGAGGAUCACCCAUGUUGGCUGCCGAUCACCCUUGGCAGCUCUGCAUGGCAG | 10.8 | 7.62 |  | 
CUUGGUAGAUCCUAGCUGCCAAGAGGUGAUACCAGCAUCGAAAGAUGCCCUUGGCAGCACCAACAUGAGGAUCACCCAUGUAAUA | 70.7 | 339 |  | 
GAUGAUAUUGCAGAUACCAGACACAUGAGGAUCACCCAUGUCGUUGGGUAGCUGGGUCGUGUCCCUUGGCAGCUGCGAUAUCAUC |  |  | 23.3 | 138
GCAAUACAUGAGGAUCACCCAUGUGCAGAUACCAGAGGUGCGUGCCUCCCUUGGCAGCUGCGACGCUCUGGAAGCUUGUGUGUCU |  |  | 19.4 | 25.2
GCACCAGGUACGGAUACCAGAAUUUGCCAAUUGGGUGAACAUGAGGAUCACCCAUGUUAUUUCCCUUGGCAGCCGUACCUGGUGC |  |  | 8.75 | 15.9
GCACCAGGUACGGAUACCAGAGCAAGCCAAAUGAGUGAACAUGAGGAUCACCCAUGUUUGCUCCCUUGGCAGCCGUACCUGGUGC |  |  | 9.34 | 45.2
GCACCAGGUACGGAUACCAGCUAUAGGCCCUAUGGGCGACAUGAGGAUCACCCAUGUAAUGGCCCUUGGCAGCUGUACCUGGUGC | 169 | 11.3 |  | 
GCUGGGUGCGCAAGGACCUGGCGUUGCGAUACCAGCACGGUAACGUGCCCUUGGCAGCGCACAUGAGGAUCACCCAUGUGGUGUU |  |  | 276 | 310
GCUUGGGUGGCCCAGCCCUGGCAGGGCGAUACCAGCACGGUAACGUGCCCUUGGCAGCGCACAUGAGGAUCACCCAUGUGGUGCG |  |  | 127 | 266
GGAUAGAUAGGAGAUACCAGAUACAUAAACAUGAGGAUCACCCAUGUGUCUGCACUAAGUAUCCCUUGGCAGCUCGGAGAUCUGA | 17.6 | 15 |  | 
GGCCUUGCGGGCGCCCGCAAGGCCGCGGAUACCAGCGAGGUCCAUCGCCCUUGGCAGCCGAACAUGAGGAUCACCCAUGUCGGUU | 11 | 13.4 |  | 
GGGUAUGAUCCGGAUACCAGCGAACAUGAGGAUCACCCAUGUGACCUAAGAUAGGCUCUACGCCCUUGGCAGCCGCGAUCGCGUU | 24.8 | 16.1 |  | 
GUGAGGUUUGAUGAUACCAGAUGUGGUGGGAACAUGAGGAUCACCCAUGUUGUGAAACAGGUCCCUUGGCAGCAUGAGAGAGCUU | 47.8 | 44.3 |  | 
